Lipid droplet – inhibitors of hepatocyte lipid droplet formation, primary screen, imaging, high-throughput imaging, BODIPY stain | AID 1656, 2009 | hit rate 0.4% among 240,000 | inhibition, % at 6.5 µM | AML12 mouse hepatocytes, oleate lipid droplets;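 active = lipid droplet intensity inhibited by at least 50%, with more than 500 cells counted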
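Assay system: AML12 mouse liver cells | Compound: 6.5 µM single-point dosing | Schedule: Overnight exposure | Technique: Fluorescence imaging, 20x objective, two fields per well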
GRK2 inh – compounds blocking aptamer binding on GRK2 – biochemical, human GRK2, bead flow cytometry, HTS, primary screen; Beta-adrenergic receptor kinase 1 (Homo sapiens), P25098; inhibition of aptamer binding, % at 10 µM; hit rate 0.59% among 330,000; FAM-aptamer displacement from GRK2; AID 488847, 2010;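 active = inhibition of aptamer binding above 40%, roughly 3 SD of noise, on plates passing a quality check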;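 also: median bead fluorescence of bound FAM aptamer so fluorescent compounds give negative values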
TAG inh – inhibitors of triacylglycerol accumulation, primary screen, cell-based, uHTS, fluorescence, H9c2; H9c2 cells, Nile Red lipid (TAG) fluorescence; cells loaded with 200 µM oleic acid; inhibition, % at 12.5 µM; hit rate 0.66% among 230,000; AID 651582, 2012;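 active = pattern-corrected inhibition of lipid staining of at least 50% with the nuclear-stain viability signal not falling by more than 50%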;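 also: 0% = DMSO wells and 100% = triacsin C control wells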
NTR1 ag – agonists of human NTR1, primary screen, imaging, U2OS cells, beta-arrestin-GFP, high content; NTR1-U2OS beta-arrestin-GFP spot imaging, agonist mode; activation, % at 20 µM; hit rate 0.17% among 330,000; AID 493036, 2011;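 active = activation at or above 40% of the spot to cytoplasm intensity ratio, with at least 20 cells analyzed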;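 also: 0% = DMSO without peptide and 100% = 100 nM NTR1 peptide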
Target sequence (P30989 whole entry, looked up): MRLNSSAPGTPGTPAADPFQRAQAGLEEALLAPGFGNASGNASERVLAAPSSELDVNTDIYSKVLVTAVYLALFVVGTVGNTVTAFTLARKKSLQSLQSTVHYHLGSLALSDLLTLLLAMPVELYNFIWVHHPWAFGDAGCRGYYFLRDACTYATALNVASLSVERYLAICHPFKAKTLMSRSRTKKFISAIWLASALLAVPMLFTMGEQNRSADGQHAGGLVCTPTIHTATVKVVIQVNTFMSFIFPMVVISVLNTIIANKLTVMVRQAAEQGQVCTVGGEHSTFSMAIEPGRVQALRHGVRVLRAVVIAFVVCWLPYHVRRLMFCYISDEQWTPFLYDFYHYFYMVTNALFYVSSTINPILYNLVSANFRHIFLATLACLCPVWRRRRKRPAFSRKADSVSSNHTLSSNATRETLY
B2AR ag – beta2AR agonists driving receptor internalization, primary screen, cell-based, FAP fluorogen, flow cytometry. Beta-2 adrenergic receptor (Homo sapiens), P07550. Am2.2-beta2AR cells. response, % (test concentration not listed). hit rate 0.43% among 340,000;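 active = response above a set limit, near 3 SD of response in nonfluorescent compounds, cut at about 42% in these data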
Arrestin-AP2 inh – inhibitors of beta-arrestin/AP2 binding, primary screen, biochemical, GPCR trafficking, flow cytometry; FITC-arrestin peptide / GST-AP2 beads; AP2 beta2 appendage carries R879A mutation; inhibition, % at 10 µM; hit rate 0.31% among 340,000;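 active = inhibition above a set limit, near 3 SD of compounds lacking own fluorescence, cut at about 54% in these data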;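 also: plate controls were DMSO wells for no effect and 5 µM unlabelled arrestin peptide for full effect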
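Material – GST-tagged AP2 beta2-adaptin appendage (R879A) on 4 µm glutathione beads · Probe or stimulus – fluorescein-tagged arrestin peptide at 50 nM final · Timing – 12 min plus 1 h, RT · Detection – bead flow cytometry, FITC channel · Read-out basis – inhibition as reduced fluorescein signal on beads, percent · Medium – PBS plus Tween 20 (0.05%) and BSA (0.1%)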
GRK2 inh confirm – GRK2 aptamer-displacing inhibitors, retest, confirmation, biochemical, cherry pick 1, bead flow cytometry | bead-bound GRK2, FAM-aptamer displacement | aptamer displacement, % at 10 µM | shares compounds with GRK2 inh | hit rate 4% among 2,000 | AID 504451, 2011;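 active = aptamer displacement above 40%, near three times the noise of non-fluorescent compounds, on plates passing quality checks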;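 also: negative values mostly reflect intrinsic compound fluorescence rather than true enhancement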
Aptamer quench 1 – counter-screen for GRK2 aptamer inhibitors: fluorescent aptamer quenchers; Fluorescent RNA aptamer beads, quenching, flow cytometry; stronger effect = higher value; shares compounds with GRK2 inh; 110 tested, under 10 active; fluorescence change (kMESF span), kMESF (test concentration not listed);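 active = compounds whose bead fluorescence drops by more than 37 kMESF across the dose range, marking them as dye quenchers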
FAM quench CP1 – counter-screen for GRK2 aptamer inhibitors: fluorescent aptamer quenchers; shares compounds with GRK2 inh; Carboxyfluorescein RNA aptamer on beads, flow cytometry quenching; stronger effect = lower value; fluorescence response (% of DMSO), % at 10 µM; 2,000 tested, under 10 active; AID 504580;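 active = compounds that quench the bead-bound fluorescent RNA probe, cutting fluorescence to under half of the solvent control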;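 also: counterscreen run without GRK2 so only probe quenching by compound is measured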
GRK2 CP2 – GRK2 aptamer-displacing inhibitors, hit retest, confirmation, biochemical, cherry pick 2, bead flow cytometry; bead-bound GRK2, FAM-aptamer displacement; shares compounds with GRK2 inh; 360 tested, under 10 active; AID 504782, 2011; inhibition of aptamer binding, % at 10 µM;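 active = inhibition of aptamer binding above 40%, about triple the noise seen with nonglowing compounds, on plates passing quality control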;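 also: negative values mostly come from compounds that fluoresce themselves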
FAM quench SP – aptamer fluorescence quenching in GRK2 counter-screen. AID 588494. fluorescence response vs DMSO, % at 10 µM. 360 tested, under 10 active. shares compounds with GRK2 inh. carboxyfluorescein RNA aptamer beads, flow cytometry quenching; stronger effect = lower value;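 active = response vs DMSO under 50%, meaning signal dropped by over half, treated as fluorescence quencher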;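 also: labelled aptamer on streptavidin beads without GRK2 as a quench counter-screen; 100% = bead fluorescence of DMSO wells and lower means quenching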
The depositor's hits bear a star; nt = no result shown. In the library only some 2% were active in any assay of this set; here they are far more common.

SMILES	Lipid droplet	GRK2 inh	TAG inh	NTR1 ag	B2AR ag	Arrestin-AP2 inh	GRK2 inh confirm	FAM quench CP1	others
C#CC(C)(C)NC(=O)c1ccc(-c2ccccc2F)cc1	2	1	4	1	1	20	nt	nt
COc1cc(C(N)=O)cc(Br)c1OCc1ccccc1	-11	100*	nt	3	0	0	nt	nt	GRK2 CP2=8;FAM quench SP=105
CN(C)c1ccc(C=NNc2nc3c([nH]2)c(=O)n(C)c(=O)n3C)cc1	nt	nt	12	nt	12	17	nt	nt
O=C(NC1CCCC1)c1cc(COc2ccc3ncccc3c2)on1	-3	0	-4	1	-7	7	nt	nt
CCCc1cc(=O)n2[nH]c(NC(=O)c3ccco3)nc2n1	9	0	nt	3	-1	-7	nt	nt
Cc1ccc(CCN2CC(C(=O)NCCCN3CCC(C)CC3)CC2=O)cc1 (configuration not stated)	5	0	nt	2	0	23	nt	nt
COc1cccc(CNC(=O)CN2CCC(c3nc4ccc(C)cc4[nH]3)CC2)c1	-1	3	34	0	6	49	nt	nt
O=C(Nc1ccccc1C(=O)O)c1cccc(F)c1	nt	0	3	1	-3	-2	nt	nt
CN(c1ccccc1)S(=O)(=O)c1ccc(C(=O)N2CCCC2)cc1	nt	58*	-3	-1	-3	-7	0	101
Cc1cc2cc(CNC(=O)c3ccc(S(=O)(=O)N4CCCCC4)cc3)ccc2n1C	nt	66*	16	2	7	-1	0	99	GRK2 CP2=-12;FAM quench SP=100
CC(=O)c1cccc(NC(=O)c2cc(-c3ccc(C)cc3)on2)c1	-31	2	nt	0	4	31	-2	97
COc1ccc([C@H]2CC(=O)C=C(c3ccccc3Oc3ccccc3)C2)cc1	nt	60*	-32	4	0	2	-2	95
COc1ccc(CC(=O)NCc2ccc3c(c2)cc(C)n3C)cc1	-10	67*	25	0	0	14	-2	95
CCN(CC(=O)N1CCOCC1)S(=O)(=O)c1ccccc1	-3	2	nt	-2	-3	-5	nt	nt
COc1ccc(C(=O)Nc2c(O)ccc3ccccc23)cc1	nt	98*	3	-1	3	-3	-3	95
COc1ccccc1NC(=O)CC1CCCC1	-10	61*	nt	2	-2	12	-4	105
CCc1ccc(Nc2nnc(SCC(=O)NC(=O)CN3CCCC3=O)s2)cc1	nt	45*	-2	0	-1	-16	19	102
CCN1CCCC1Cn1cnc2c([nH]c3ccc(OC)cc32)c1=O (configuration not stated)	1	0	19	0	0	-8	nt	nt
COc1ccc(S(=O)(=O)Nc2cc(Sc3ncn[nH]3)c(O)c3ccccc23)cc1	-25	nt	nt	nt	nt	nt	nt	nt
C[C@]12C=CC(=O)C=C1CC[C@@H]1[C@@H]2C(=O)C[C@@]2(C)[C@H]1CC[C@]2(O)C(=O)COC(=O)CCC(=O)O	2	78*	nt	-1	1	29	1	97
COCCNCCCOc1ccc(Br)cc1Cl	-4	1	nt	1	2	-4	nt	nt
COc1ccccc1CNC(=O)c1cccc(NC(=O)c2ccccc2)c1	0	1	12	-1	6	6	-2	95
O=C(CC(Cc1ccccc1)C(=O)O)Nc1ccccc1 (configuration not stated)	-9	1	nt	0	-9	-12	nt	nt
NS(=O)(=O)c1cc(C(=O)NC2CCSc3ccccc32)ccc1Cl (configuration not stated)	-1	51*	nt	0	0	2	18	96
O=C1C(=O)c2ccc(-c3ccccc3)cc2-c2ccccc21	-20	66*	nt	14	61*	-2	15	105
SMILES	Lipid droplet	GRK2 inh	TAG inh	NTR1 ag	B2AR ag	Arrestin-AP2 inh	GRK2 inh confirm	FAM quench CP1	others
CCc1nnc(NC(=O)c2cc(-c3ccco3)nc3ccccc23)s1	-7	0	-14	4	-1	-5	-1	97
Cc1cc(=O)n2nc(N3CCCC(C(=O)NCc4ccccc4Cl)C3)sc2n1 (configuration not stated)	-20	0	nt	1	-3	9	-1	102
COc1ccc(N(Cc2ccccc2)S(=O)(=O)c2cccc(C(=O)Nc3ncccc3C)c2)cc1	nt	2	-12	4	0	-13	nt	nt
COc1cc(SSc2cc(OC)cc([N+](=O)[O-])c2N)c(N)c([N+](=O)[O-])c1	9	87*	nt	0	1	34	-14	95
O=C(NCc1ccco1)c1cccc(NC(=O)c2ccco2)c1	8	0	nt	-2	-15	20	-3	101
COc1ccc(C(=O)NCC(=O)OCC(=O)N2CC(C)OC(C)C2)cc1OC (configuration not stated)	nt	0	5	-1	9	29	nt	nt
CC(=O)c1cc2c(cc1NC(=O)C1CC=CCC1C(=O)O)OCO2 (configuration not stated)	-5	4	7	-1	6	18	nt	nt
CCCCn1c(N)c(N(CCOC)C(=O)COC(=O)COc2cc(C)ccc2Cl)c(=O)[nH]c1=O	nt	2	-8	-1	-1	-7	nt	nt
Cc1ccccc1NC(=O)CCC(=O)N/N=C/c1cc([N+](=O)[O-])ccc1O	nt	1	nt	1	10	32	nt	nt

Bioassay records (PubChem)
